Results reported in ChEMBL document CHEMBL3286094, “Synthesis and biological evaluation of novel bisbenzimidazoles as Escherichia coli topoisomerase IA inhibitors and potential antibacterial agents” (J Med Chem, 2014).
In brackets after ≈: the same amount, converted by molar mass. Activity calls are given as the source filed them. The calls are words filed in the database; no cut-off is given here.

How the values were obtained:
Escherichia coli [1] = test: Bactericidal activity against chloramphenicol/ampicillin/trimethoprim/ciprofloxacin/nalidixic acid-resistant Escherichia coli 59 by agar plating method; format: functional
Escherichia coli [2] = test: Bactericidal activity against multidrug-resistant Escherichia coli IP9 isolated from water source by agar plating method
Escherichia coli [3] = test: Bactericidal activity against ampicillin/trimethoprim/nalidixic acid-resistant Escherichia coli 118 by agar plating method; format: functional
Escherichia coli [4] = test: Bactericidal activity against chloroamphenicol/ampicillin/kanamycin/trimethoprim/ciprofloxacin/nalidixic acid-resistant Escherichia coli 85 by agar plating method; format: functional
Escherichia coli [5] = test: Antibacterial activity against multidrug-resistant Escherichia coli IP9 isolated from water source assessed as growth inhibition after 18 to 24 hrs by broth microdilution method
Escherichia coli [6] = test: Bactericidal activity against ampicillin/tetracycline-resistant Escherichia coli IP18 isolated from water source by agar plating method
Escherichia coli [7] = test: Antibacterial activity against Escherichia coli DH5[alpha] assessed as growth inhibition after 18 to 24 hrs by broth microdilution method; format: functional
Escherichia coli [8] = test: Bactericidal activity against chloramphenicol/ampicillin/kanamycin/trimethoprim/ciprofloxacin/nalidixic acid-resistant Escherichia coli 151 by agar plating method; format: functional
Escherichia coli [9] = test: Bactericidal activity against Escherichia coli DH5[alpha] by agar plating method; format: functional
Escherichia coli [10] = test: Antibacterial activity against ampicillin/chloramphenicol/tetracycline/trimethoprim/ciprofloxacin-resistant Escherichia coli KK45 isolated from water source assessed as growth inhibition after 18 to 24 hrs by broth microdilution method
Escherichia coli [11] = test: Bactericidal activity against ampicillin/tetracycline/gentamicin-resistant Escherichia coli 451 by agar plating method; format: functional
Escherichia coli [12] = test: Antibacterial activity against cefazolinl/ampicillin/piperacillin/cefuroxime/cefepime/cefotaxime/tetracycline/ciprofloxacin-resistant Escherichia coli NG3 isolated from water source assessed as growth inhibition after 18 to 24 hrs by broth microdilution method
Escherichia coli [13] = test: Bactericidal activity against gentamicin/kanamycin/tetracycline/nalidixic acid-resistant Escherichia coli 360 by agar plating method; format: functional
Escherichia coli [14] = test: Bactericidal activity against tetracycline/trimethoprim-resistant Escherichia coli IST isolated from water source by agar plating method
Escherichia coli [15] = test: Bactericidal activity against ampicillin/trimethoprim/cefazolinl/piperacillin/cefuroxime/cefoxitine/cefepime/cefotaxime-resistant Escherichia coli KP21 isolated from water source by agar plating method
Escherichia coli [16] = test: Bactericidal activity against Escherichia coli ATCC 25922 by agar plating method; format: functional
Escherichia coli [17] = test: Antibacterial activity against Escherichia coli ATCC 25922 in iv dosed Balb/c neutropenic thigh infection model assessed as concentration required to cause 1 log10CFU reduction per gram of thigh administered as single bolus dose at 2 hrs post inoculation measured after 24 hrs; format: functional
Summary of the method: (§1)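 Neutropenic thigh infection with E. coli ATCC 25922. Compound was dosed at 3 and 5 mg/kg body weight/day. Read-out was thigh bacterial burden, expressed as log reduction and compared with the static level.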

Escherichia coli [18] = test: Antibacterial activity against Escherichia coli ATCC 25922 in iv dosed Balb/c neutropenic thigh infection model assessed as concentration required to cause 3 log10CFU reduction per gram of thigh administered as single bolus dose at 2 hrs post inoculation measured after 24 hrs; format: functional; summary of the method: as §1
Escherichia coli [19] = test: Antibacterial activity against Escherichia coli ATCC 25922 in iv dosed Balb/c systemic infection model assessed as increase in survival administered single bolus dose measured every day for 7 days; format: functional
Summary of the method: (§2)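 Mice were infected intraperitoneally with E. coli ATCC 25922 suspended in saline. Treatment was a single bolus intravenous tail-vein injection at 3, 5 or 7 mg/kg body weight, dissolved in sterile water. A vehicle-only group served as control. Survival was monitored after infection.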

Escherichia coli [20] = test: Inhibition of Escherichia coli DNA topoisomerase-1A using supercoiled pHOT1 plasmid DNA as substrate assessed as inhibition of DNA relaxation at 5 to 100 uM after 30 mins by agarose gel electrophoresis in presence of 25 mM MgCl2
Escherichia coli [21] = test: Antibacterial activity against Escherichia coli ATCC 25922 in iv dosed Balb/c neutropenic thigh infection model assessed as reduction of bacterial burden in thigh administered as single bolus dose at 2 hrs post inoculation measured after 24 hrs; format: functional; summary of the method: as §1
Escherichia coli [22] = test: Antibacterial activity against Escherichia coli ATCC 25922 in Balb/c systemic infection model assessed as increase in survival at 7 mg/kg, iv administered single bolus dose measured every day for 7 days relative to vehicle-treated control; format: functional; details: ATCC 25922, in Mus musculus, 168 h; summary of the method: as §2
[23] = Binding affinity to d(ATATATATATATAT)2 DNA (unknown origin) by fluorescence spectroscopic analysis
Summary of the method: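 Fluorescence titration of the compound with a poly(AT) DNA sequence, with the binding constant derived from the titration.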

Escherichia coli [24] = test: Binding affinity to Escherichia coli DNA topoisomerase-1A by isothermal titration calorimetric analysis in presence of MgCl2/KCl
Summary of the method: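 Isothermal titration calorimetry with sequential injections of EcTopo 1A into the compound solution. Raw heats were corrected using injections of identical amounts of EcTopo 1A into buffer alone. Binding affinity constant and binding free energy were derived from the thermogram.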

SMILES	MBC (Escherichia coli [1]) [µg/mL]	MBC (Escherichia coli [2]) [µg/mL]	MBC (Escherichia coli [3]) [µg/mL]	MBC (Escherichia coli [4]) [µg/mL]	MIC50 (Escherichia coli [5]) [µg/mL]	MIC90 (Escherichia coli [5]) [µg/mL]	MBC (Escherichia coli [6]) [µg/mL]	MIC50 (Escherichia coli [7]) [µg/mL]	MIC90 (Escherichia coli [7]) [µg/mL]	MBC (Escherichia coli [8]) [µg/mL]	MBC (Escherichia coli [9]) [µg/mL]	MIC50 (Escherichia coli [10]) [µg/mL]	MIC90 (Escherichia coli [10]) [µg/mL]	MBC (Escherichia coli [11]) [µg/mL]	MIC50 (Escherichia coli [12]) [µg/mL]	MIC90 (Escherichia coli [12]) [µg/mL]	MBC (Escherichia coli [13]) [µg/mL]	MBC (Escherichia coli [14]) [µg/mL]	MBC (Escherichia coli [15]) [µg/mL]	MBC (Escherichia coli [16]) [µg/mL]	also measured
CCCN1CCN(c2ccc3nc(-c4ccc5nc(-c6ccc(OC)c(OC)c6)[nH]c5c4)[nH]c3c2)CC1	8 (≈ 16.1 µM)	16 (≈ 32.2 µM)	4 (≈ 8.05 µM)	16 (≈ 32.2 µM)	8 (≈ 16.1 µM)	15.4 (≈ 31 µM)	8 (≈ 16.1 µM)	2 (≈ 4.03 µM)	3.2 (≈ 6.44 µM)	16 (≈ 32.2 µM)	4 (≈ 8.05 µM)	4 (≈ 8.05 µM)	7.7 (≈ 15.5 µM)	8 (≈ 16.1 µM)	4 (≈ 8.05 µM)	7.6 (≈ 15.3 µM)	16 (≈ 32.2 µM)	16 (≈ 32.2 µM)	16 (≈ 32.2 µM)	16 (≈ 32.2 µM)	
COc1ccc(-c2nc3ccc(-c4nc5ccc(N6CCN(c7ccncc7)CC6)cc5[nH]4)cc3[nH]2)cc1OC	4 (≈ 7.52 µM)	4 (≈ 7.52 µM)	2 (≈ 3.76 µM)	4 (≈ 7.52 µM)	2 (≈ 3.76 µM)	3.6 (≈ 6.77 µM)	4 (≈ 7.52 µM)	0.5 (≈ 0.941 µM)	1.8 (≈ 3.39 µM)	2 (≈ 3.76 µM)	1 (≈ 1.88 µM)	2 (≈ 3.76 µM)	3.7 (≈ 6.96 µM)	4 (≈ 7.52 µM)	1 (≈ 1.88 µM)	1.8 (≈ 3.39 µM)	2 (≈ 3.76 µM)	1 (≈ 1.88 µM)	4 (≈ 7.52 µM)	4 (≈ 7.52 µM)	
CCOc1ccc(-c2nc3ccc(-c4nc5ccc(N6CCN(CC)CC6)cc5[nH]4)cc3[nH]2)cc1	8 (≈ 17.1 µM)	8 (≈ 17.1 µM)	2 (≈ 4.29 µM)	8 (≈ 17.1 µM)	4 (≈ 8.57 µM)	7.2 (≈ 15.4 µM)	8 (≈ 17.1 µM)	0.5 (≈ 1.07 µM)	0.7 (≈ 1.5 µM)	8 (≈ 17.1 µM)	1 (≈ 2.14 µM)	4 (≈ 8.57 µM)	7.5 (≈ 16.1 µM)	4 (≈ 8.57 µM)	4 (≈ 8.57 µM)	7.7 (≈ 16.5 µM)	64 (≈ 137 µM)	8 (≈ 17.1 µM)	8 (≈ 17.1 µM)	4 (≈ 8.57 µM)	
CCCN1CCN(c2ccc3nc(-c4ccc5nc(-c6ccc(OCC)cc6)[nH]c5c4)[nH]c3c2)CC1	4 (≈ 8.32 µM)	4 (≈ 8.32 µM)	2 (≈ 4.16 µM)	2 (≈ 4.16 µM)	1 (≈ 2.08 µM)	3.1 (≈ 6.45 µM)	4 (≈ 8.32 µM)	0.2 (≈ 0.416 µM)	0.8 (≈ 1.66 µM)	2 (≈ 4.16 µM)	0.2 (≈ 0.416 µM)	0.5 (≈ 1.04 µM)	1.7 (≈ 3.54 µM)	2 (≈ 4.16 µM)	0.5 (≈ 1.04 µM)	1.7 (≈ 3.54 µM)	2 (≈ 4.16 µM)	2 (≈ 4.16 µM)	4 (≈ 8.32 µM)	0.4 (≈ 0.832 µM)	Activity (Escherichia coli [17]): 3 mg/kg/day; Activity (Escherichia coli [18]): 5 mg/kg/day; Activity (Escherichia coli [19]): Dose-dependent effect; ED50 (Escherichia coli [19]; ATCC 25922, in Mus musculus, 168 h): 5 mg/kg; inhibition (Escherichia coli [20]): Active; Activity (Escherichia coli [21]): Dose-dependent effect; MIC50 (Escherichia coli [21]; ATCC 25922, Thigh): 0.2 µg/mL (≈ 0.416 µM); survival at 7 mg/kg (Escherichia coli [22]): 75%; K [23]: 7 ×10⁷ /M; Ka (Escherichia coli [24]): 6.8 ×10⁶ /M
COc1ccc(-c2nc3ccc(-c4nc5ccc(N6CCN(c7ncccn7)CC6)cc5[nH]4)cc3[nH]2)cc1OC	32 (≈ 60.1 µM)		8 (≈ 15 µM)	64 (≈ 120 µM)	128 (≈ 240 µM)		32 (≈ 60.1 µM)	2 (≈ 3.76 µM)	3.6 (≈ 6.76 µM)	32 (≈ 60.1 µM)	4 (≈ 7.51 µM)	16 (≈ 30 µM)	30.2 (≈ 56.7 µM)	32 (≈ 60.1 µM)	16 (≈ 30 µM)	30.6 (≈ 57.5 µM)		32 (≈ 60.1 µM)	64 (≈ 120 µM)	64 (≈ 120 µM)	
CCOc1ccc(-c2nc3ccc(-c4nc5ccc(N6CCN(CCN(C)C)CC6)cc5[nH]4)cc3[nH]2)cc1	32 (≈ 62.8 µM)	128 (≈ 251 µM)	16 (≈ 31.4 µM)	32 (≈ 62.8 µM)	64 (≈ 126 µM)	118 (≈ 232 µM)	32 (≈ 62.8 µM)	1 (≈ 1.96 µM)	14.5 (≈ 28.5 µM)	64 (≈ 126 µM)	2 (≈ 3.92 µM)	16 (≈ 31.4 µM)	29.4 (≈ 57.7 µM)	64 (≈ 126 µM)	8 (≈ 15.7 µM)	15 (≈ 29.4 µM)	128 (≈ 251 µM)	64 (≈ 126 µM)	64 (≈ 126 µM)	16 (≈ 31.4 µM)	
